Data set [1] relates to 3T3-L1. Nature of the data set: Cytotoxicity against mouse 3T3L1 cells at 40 ug/ml after 2 days by MTT assay. In kind it is cell-based. Particulars: 3t3-l1, 48 h. A digest of the protocol: (§1)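 3T3-L1 preadipocytes seeded at 1 × 10^4 cells/well in DMEM + 10% bovine calf serum, 37 °C, 5% CO2. After 24 h, vehicle or sample (10 to 80 µg/mL) added in serum-free DMEM. After a further 24 h, MTT added for 2 h. Formazan dissolved in DMSO, OD read at 570 nm.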
In general terms: Tetrazolium assays rely on reduction of a dye to a coloured formazan, in cell work by metabolically active cells.

Data set [2] deals with 3T3-L1. Nature of the data set: Inhibition of adipocytes differentiation in mouse 3T3L1 cells assessed as lipid accumulation at 40 ug/ml after 8 days by Oil red O staining relative to control. The data set is classed as functional. Particulars: 3T3-L1, 192 h. The essentials: (§2)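 Differentiation induced 2 days post-confluence with DEX, 0.5 mM IBMX and insulin in DMEM/10% FBS for 2 days, then DMEM/FBS/insulin refreshed every 2 days. Sample added every 2 days for 8 days (40 µg/mL, or 5–40 µg/mL series). Day 8: PBS wash, 4% formaldehyde fixation, oil red O 30 min, dye eluted with 2-propanol, A510 versus untreated control. Mean ± SD, n=3.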

The test system of data set [3] is 3T3-L1. As to the kind of experiment: Cytotoxicity against mouse 3T3L1 cells at 80 ug/ml after 2 days by MTT assay. The data set is classed as cell-based. Particulars: 3t3-l1, 48 h. A digest of the protocol: as §1
Data set [4] deals with T1, Glycerol-3-phosphate dehydrogenase [NAD(+)], cytoplasmic (Mus musculus) (UniProt P13707).
T1 sequence (whole entry): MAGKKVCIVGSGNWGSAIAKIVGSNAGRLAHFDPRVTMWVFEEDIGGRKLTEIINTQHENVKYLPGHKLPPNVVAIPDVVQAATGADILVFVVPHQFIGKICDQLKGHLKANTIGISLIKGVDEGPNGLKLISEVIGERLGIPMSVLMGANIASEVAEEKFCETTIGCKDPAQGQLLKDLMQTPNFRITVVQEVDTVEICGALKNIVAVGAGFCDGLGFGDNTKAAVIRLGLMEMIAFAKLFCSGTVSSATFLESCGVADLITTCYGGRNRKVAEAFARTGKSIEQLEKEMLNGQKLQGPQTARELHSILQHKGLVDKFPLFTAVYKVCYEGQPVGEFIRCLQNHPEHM
As to the kind of experiment: Inhibition of GPDH in mouse 3T3L1 cells assessed as reduction of NADH oxidation rate at 40 ug/ml. The data set is classed as cell-based. More on the design: scale not given: the % may be the effect or the level left. The following applies: 3T3-L1. The essentials:
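Preadipocytes kept in DMEM/10% BCS; induced 2 days post-confluence with DEX, 0.5 mM IBMX and insulin in DMEM/10% FBS, then DMEM/FBS/insulin. Treated every 2 days (5–40 µg/mL) to day 8. Cells collected in extraction buffer and spun 12 000 rpm, 5 min, 4 °C. Supernatant A340 decline over 5 min gives NADH oxidation with dihydroxyacetone phosphate, as units per mg protein (Bradford). Mean ± SD, n=3.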

The test system of data set [5] is 3T3-L1. As to the kind of experiment: Inhibition of adipocytes differentiation in mouse 3T3L1 cells assessed as lipid accumulation at 5 to 40 ug/ml after 8 days by Oil red O staining relative to control. The data set is classed as functional. The essentials: as §2
Data set [6] concerns 3T3-L1. As to the kind of experiment: Inhibition of adipocytes differentiation in mouse 3T3L1 cells assessed as lipid accumulation after 8 days by Oil red O staining relative to control. The data set is classed as functional, cell-based. A digest of the protocol:
as §2

Where only a bound is given, the exact number is not on record here.

As usually defined, the inhibition is the share of the control response that was lost under treatment. As for `COC(=O)C(C)CC(=O)C[C@@H](C)[C@H]1CC(=O)[C@@]2(C)C3=C(C(=O)C[C@]12C)[C@@]1(C)CC[C@H](O)C(C)(C)[C@@H]1C[C@@H]3O` (some centres undefined) [METHYL GANODERATE B], the Activity result in the data set on 3T3-L1 [1] is recorded as “Non-toxic”. The inhibition at 40 µg/mL in the data set on 3T3-L1 [2] came to 22%.

Regarding `CCCCOC(=O)[C@H](C)CC(=O)C[C@@H](C)[C@H]1CC(=O)[C@@]2(C)C3=C(C(=O)C[C@]12C)[C@@]1(C)CC[C@H](O)C(C)(C)[C@@H]1C[C@@H]3O` [BUTYL GANODERATE B], in the data set on 3T3-L1 [1], the Activity result is on record as “Non-toxic”. The inhibition at 40 µg/mL with 3T3-L1 [2] stood at 22%.

For the compound `CCCCOC(=O)C(C)CC(=O)C[C@@H](C)[C@H]1C[C@H](O)[C@@]2(C)C3=C(C(=O)C[C@]12C)[C@@]1(C)CCC(=O)C(C)(C)[C@@H]1C[C@@H]3O` (some centres undefined) [BUTYL GANODERATE A], the Activity entry in the data set on 3T3-L1 [1] was “Non-toxic”; in the data set on 3T3-L1 [3], “Toxic”. In addition, the inhibition at 40 µg/mL in the data set with 3T3-L1 [2] stood at 22%.

Turning to `COC(=O)C(C)CC(=O)C[C@@H](C)[C@H]1CC(=O)[C@@]2(C)C3=C(C(=O)C[C@]12C)[C@@]1(C)CCC(=O)C(C)(C)[C@@H]1CC3=O` (some centres undefined) [METHYL GANODERATE E], the Activity result in the data set on 3T3-L1 [1] was “Non-toxic”. Also, in the data set with 3T3-L1 [2], the inhibition at 40 µg/mL came to 22%.

For the compound `COC(=O)C(C)CC(=O)C[C@@H](C)[C@H]1CC(=O)[C@@]2(C)C3=C(C(=O)C[C@]12C)[C@@]1(C)CCC(=O)C(C)(C)[C@@H]1C[C@@H]3O` (some centres undefined) [METHYL GANODERATE D], the Activity result in the data set with 3T3-L1 [1] is “Non-toxic”. For the same compound, the inhibition at 40 µg/mL in the data set with 3T3-L1 [2] came to 22%.

Turning to `COC(=O)C(C)CC(=O)C[C@@H](C)[C@H]1C[C@H](O)[C@@]2(C)C3=C(C(=O)C[C@]12C)[C@@]1(C)CCC(=O)C(C)(C)[C@@H]1C[C@@H]3O` (some centres undefined) [METHYL GANODERATE A], the Activity entry is reported as “Non-toxic” with 3T3-L1 [1] and “Toxic” with 3T3-L1 [3]. The inhibition at 40 µg/mL in the data set with 3T3-L1 [2] came to 22%.

`C[C@H](CC(=O)C[C@@H](C)[C@H]1CC(=O)[C@@]2(C)C3=C(C(=O)C[C@]12C)[C@@]1(C)CCC(=O)C(C)(C)[C@@H]1CC3=O)C(=O)O` [GANODERIC ACID E]: in the data set with 3T3-L1 [1], the Activity result is “Non-toxic”. For the same compound, the inhibition at 40 µg/mL with 3T3-L1 [2] was 22%.

Regarding `COC(=O)C(C)CC(=O)C[C@@H](C)[C@H]1CC(=O)[C@@]2(C)C3=C(C(=O)[C@@H](OC(C)=O)[C@]12C)[C@@]1(C)CC[C@H](O)C(C)(C)[C@@H]1CC3=O` (some centres undefined) [METHYL GANODERATE H], the Activity result in the data set on 3T3-L1 [1] is “Non-toxic”. Besides, the inhibition at 40 µg/mL with 3T3-L1 [2] was determined as 22%.

Consider `COC(=O)CC[C@@H](C)[C@H]1CC(=O)[C@@]2(C)C3=C(C(=O)[C@@H](OC(C)=O)[C@]12C)[C@@]1(C)CC[C@H](O)C(C)(C)[C@@H]1C[C@@H]3O` [METHYL LUCIDENATE P], for which the Activity entry with 3T3-L1 [1] is recorded as “Non-toxic”. For the same compound, the inhibition at 40 µg/mL with 3T3-L1 [2] was found to be 22%.

For the compound `COC(=O)CC[C@@H](C)[C@H]1CC(=O)[C@@]2(C)C3=C(C(=O)C[C@]12C)[C@@]1(C)CCC(=O)C(C)(C)[C@@H]1C[C@@H]3O` [METHYL LUCIDENATE A], the values for the Activity result in the data set on 3T3-L1 [1] and in the data set with 3T3-L1 [3] were “Non-toxic” and “Toxic”, respectively. Besides, the inhibition at 40 µg/mL with 3T3-L1 [2] was 22%.

On to `COC(=O)CC[C@@H](C)[C@H]1CC(=O)[C@@]2(C)C3=C(C(=O)[C@@H](OC(C)=O)[C@]12C)[C@@]1(C)CC[C@H](O)C(C)(C)[C@@H]1CC3=O` [METHYL LUCIDENATE E2], for which the Activity entry in the data set with 3T3-L1 [1] is recorded as “Non-toxic”. For the same compound, the inhibition at 40 µg/mL with 3T3-L1 [2] amounted to 22%.

With `CCCCOC(=O)CC[C@@H](C)[C@H]1CC(=O)[C@@]2(C)C3=C(C(=O)C[C@]12C)[C@@]1(C)CC[C@H](O)C(C)(C)[C@@H]1C[C@@H]3O` [BUTYL LUCIDENATE N], the Activity result in the data set with 3T3-L1 [1] is “Non-toxic”; in data set [4], over 80%. Besides, the inhibition at 40 µg/mL with 3T3-L1 [2] was determined as 56%. The “inhibition (INH)” value with 3T3-L1 [5] was 56%. Also, the inhibition entry with 3T3-L1 [6] was “Dose-dependent effect”.

Regarding `CCCCOC(=O)CC[C@@H](C)[C@H]1CC(=O)[C@@]2(C)C3=C(C(=O)C[C@]12C)[C@@]1(C)CCC(=O)C(C)(C)[C@@H]1C[C@@H]3O` [BUTYL LUCIDENATE A], the figures for the Activity result in the data set on 3T3-L1 [1] and in the data set on 3T3-L1 [3] were “Non-toxic” and “Toxic”, respectively. The inhibition at 40 µg/mL in the data set with 3T3-L1 [2] stood at 22%.

In the case of `C[C@H](CCC(=O)O)[C@H]1CC(=O)[C@@]2(C)C3=C(C(=O)C[C@]12C)[C@@]1(C)CC[C@H](O)C(C)(C)[C@@H]1C[C@@H]3O` [LUCIDENIC ACID N], in the data set on 3T3-L1 [1], the Activity entry is listed as “Non-toxic”. The inhibition at 40 µg/mL in the data set on 3T3-L1 [2] worked out at 22%.

`CC(CC(=O)C[C@@H](C)[C@H]1C[C@H](O)[C@@]2(C)C3=C(C(=O)C[C@]12C)[C@@]1(C)CCC(=O)C(C)(C)[C@@H]1CC3)C(=O)O` (some centres undefined) [GANOLUCIDIC ACID A]: the Activity entry in the data set on 3T3-L1 [1] is on record as “Non-toxic”; in the data set with 3T3-L1 [3] it was “Toxic”. Also, the inhibition at 40 µg/mL in the data set with 3T3-L1 [2] amounted to 22%.

As for `CC(CC(=O)C[C@@H](C)[C@H]1CC(=O)[C@@]2(C)C3=C(C(=O)C[C@]12C)[C@@]1(C)CC[C@H](O)C(C)(C)[C@@H]1C[C@@H]3O)C(=O)O` (some centres undefined) [GANODERIC ACID B], the Activity entry in the data set on 3T3-L1 [1] is reported as “Non-toxic”. In addition, in the data set on 3T3-L1 [2], the inhibition at 40 µg/mL stood at 22%.

Take `C[C@H](CC(=O)C[C@@H](C)[C@H]1C[C@H](O)[C@@]2(C)C3=C(C(=O)C[C@]12C)[C@@]1(C)CCC(=O)C(C)(C)[C@@H]1C[C@@H]3O)C(=O)O` [GANODERIC ACID A]: the Activity result in the data set on 3T3-L1 [1] was “Non-toxic”. In the data set on 3T3-L1 [2], the inhibition at 40 µg/mL was determined as 22%.

As to `COC(=O)CC[C@@H](C)[C@H]1CC(=O)[C@@]2(C)C3=C(C(=O)C[C@]12C)[C@@]1(C)CCC(=O)C(C)(C)[C@@H]1CC3=O` [METHYL LUCIDENATE F], the Activity result in the data set on 3T3-L1 [1] is “Non-toxic”. For the same compound, in the data set on 3T3-L1 [2], the inhibition at 40 µg/mL was determined as 22%.

For the origin of these results see ChEMBL document CHEMBL1154866, “Lanostane triterpenes from the fruiting bodies of Ganoderma lucidum and their inhibitory effects on adipocyte differentiation in 3T3-L1 Cells” (J Nat Prod, 2010).
